Reference: ChEMBL document CHEMBL1142567, “Inhibition of leukotriene biosynthesis by stilbenoids from Stemona species” (J Nat Prod, 2005)
The source made the active and inactive calls. The calls are words filed in the database; no cut-off is given here.

What was measured:
Assay type in all cases: functional
[1] = Ex vivo inhibition of leukotriene formation in calcium ionophore activated human neutrophilic granulocyte by ELISA
Summary of the method: (§1)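 Human neutrophil granulocytes carrying 5-LOX activity, isolated by sedimentation rate and lysis tolerance. Cells activated with calcium ionophore, then incubated with test sample and arachidonic acid. Reaction stopped with formic acid and centrifuged. Supernatant diluted 50-fold; LTB4 measured by competitive EIA (18 h, 4 °C; Ellman's development; 412 nm). Samples tested at 50, 25, 10, 5 and 1 µM in duplicate. Inhibition given as percent of control; IC50 by probit-log analysis. Trypan blue viability check.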

[2] = (§2) Ex vivo inhibition of leukotriene formation in calcium ionophore activated human neutrophilic granulocyte at 50 uM by ELISA; summary of the method: as §1
Homo sapiens = species: Homo sapiens; assay: as §2; summary of the method: as §1
[3] = Ex vivo inhibition of leukotriene formation in calcium ionophore activated human neutrophilic granulocyte at 25 uM by ELISA; summary of the method: as §1

## Oc1cc(O)cc(/C=C/c2ccccc2)c1 [PINOSYLVIN]
[1]
  IC50: 22.7 µM

## COc1cc(-c2cc3c(O)cccc3o2)c(C)c(OC)c1C [STEMOFURAN J]
[1]
  IC50: 26.3 µM

## Oc1cc(O)cc(CCc2ccccc2)c1 [DIHYDROPINOSYLVIN]
[2]
  inhibition at 50 µM: 10%
[1]
  IC50: > 50 µM

## CC[C@@H]1[C@H]2CCCCN3[C@H]2[C@H](C[C@H]3[C@@H]2C[C@H](C)C(=O)O2)[C@@H]2[C@H]1OC(=O)[C@H]2C [TUBEROSTEMONINE]
Homo sapiens
  Activity: inactive
[1]
  IC50: > 50 µM

## COc1c(O)ccc2c1CCc1cc(O)c(C)c(OC)c1-2 [STEMANTHRENE A]
[1]
  IC50: 8.5 µM

## Cc1c(O)cc(CCc2ccccc2)cc1O [STILBOSTEMIN B]
[2]
  inhibition at 50 µM: 10%
[1]
  IC50: > 50 µM

## COc1cc(O)c(C)c2c1-c1ccc(O)c(OC)c1CC2 [STEMANTHRENE D]
[1]
  IC50: 4.8 µM

## COc1c(O)ccc2c1CCc1c(C)c(O)c(C)c(OC)c1-2 [STEMANTHRENE C]
[3]
  inhibition at 25 µM: 100%

## COc1cc(-c2cc3c(O)c(C)ccc3o2)c(C)c(O)c1C [STEMOFURAN G]
[1]
  IC50: 3.7 µM

## COc1cc2c(c(O)c1C)-c1ccc(O)c(OC)c1CC2 [STEMANTHRENE B]
[3]
  inhibition at 25 µM: 100%

## Cc1c(O)cc(-c2cc3ccccc3o2)cc1O [STEMOFURAN C]
[2]
  inhibition at 50 µM: 10%
[1]
  IC50: > 50 µM

## COc1cc(CCc2cccc(O)c2OC)cc(O)c1C [STILBOSTEMIN G]
[1]
  IC50: 25.8 µM

## COc1ccccc1CCc1cc(O)c(C)c(O)c1 [STILBOSTEMIN D]
[2]
  inhibition at 50 µM: < 10%
[1]
  IC50: > 50 µM

## COc1cc(O)c(C)c(CCc2cccc(O)c2OC)c1 [STILBOSTEMIN F]
[2]
  inhibition at 50 µM: < 10%
[1]
  IC50: > 50 µM

## Oc1ccc(/C=C/c2cc(O)cc(O)c2)cc1 [RESVERATROL]
[2]
  inhibition at 50 µM: < 10%
[1]
  IC50: > 50 µM

## COc1cc(O)c(C)c(-c2cc3c(O)cccc3o2)c1 [STEMOFURAN D]
[1]
  IC50: 30.3 µM

## CC(c1cc2ccccc2s1)N(O)C(N)=O (centres undefined) [ZILEUTON]
[1]
  IC50: 10.4 µM

## COc1ccccc1CCc1cc(O)cc(O)c1 [STILBOSTEMIN A]
[2]
  inhibition at 50 µM: < 10%
[1]
  IC50: > 50 µM

## CC[C@@H]1[C@H]2CCCCN3[C@H]2[C@@H](C[C@H]3[C@@H]2C[C@H](C)C(=O)O2)[C@H]2[C@@H]1OC(=O)[C@H]2C [NEOTUBEROSTEMONINE]
Homo sapiens
  Activity: inactive
[1]
  IC50: > 50 µM

## COc1cc(O)cc(-c2cc3c(O)cccc3o2)c1 [STEMOFURAN B]
[1]
  IC50: 23.3 µM
